ChEMBL document CHEMBL1649574, “Prevalence and characterization of heterogeneous vancomycin-intermediate Staphylococcus aureus isolates from 14 cities in China” (2009)
Converted amounts (≈) assume the structure as drawn.

Key:
[1] = test system: Staphylococcus aureus; test: Antimicrobial activity against heterogeneous vancomycin-intermediate Staphylococcus aureus by broth microdilution method; type: functional
Summary of the method: (§1)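 Daptomycin MICs on the blood MRSA isolates were done by broth microdilution. The broth was supplemented with calcium chloride to a final calcium of 50 mg/liter, confirmed by biochemical analysis. Isolates were grouped by PAP-AUC ratio relative to Mu3 (VSSA <0.9; hVISA 0.9 to 1.3; VISA ≥1.3).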

[2] = test system: Staphylococcus aureus; test: Antimicrobial activity against vancomycin-intermediate Staphylococcus aureus by broth microdilution method
[3] = test system: Staphylococcus aureus; test: Antimicrobial activity against heterogeneous vancomycin-intermediate Staphylococcus aureus assessed as intermediate isolates by broth microdilution method; type: functional
Summary of the method: (§2)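 Daptomycin MICs by broth microdilution in BBL broth with calcium chloride added to a final calcium of 50 mg/liter, checked by biochemical analysis. Tested on the 200 MRSA blood isolates, grouped as hVISA/VISA or VSSA by PAP-AUC ratio relative to Mu3.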

[4] = test system: Staphylococcus aureus; test: Antimicrobial activity against heterogeneous vancomycin-intermediate Staphylococcus aureus assessed as susceptible isolates by broth microdilution method; type: functional; summary of the method: as §2
[5] = test system: Staphylococcus aureus; test: Antimicrobial activity against heterogeneous vancomycin-intermediate Staphylococcus aureus assessed as growth inhibition at 0.25 times MIC; type: functional; parameters: scale not given: the % may be the effect or the level left
[6] = test system: Staphylococcus aureus; test: Antimicrobial activity against heterogeneous vancomycin-intermediate Staphylococcus aureus assessed as growth inhibition at 0.125 times MIC; type: functional; parameters: scale not given: the % may be the effect or the level left
[7] = test system: Staphylococcus aureus; test: Antimicrobial activity against vancomycin-susceptible Staphylococcus aureus by broth microdilution method; type: functional; summary of the method: as §1
[8] = test system: Staphylococcus aureus; test: Antimicrobial activity against heterogeneous vancomycin-susceptible Staphylococcus aureus assessed as intermediate isolates by broth microdilution method; type: functional; summary of the method: as §2
[9] = test system: Staphylococcus aureus; test: Antimicrobial activity against heterogeneous vancomycin-susceptible Staphylococcus aureus assessed as susceptible isolates by broth microdilution method; type: functional; summary of the method: as §2
[10] = test system: Staphylococcus aureus; test: Antimicrobial activity against heterogeneous vancomycin-intermediate Staphylococcus aureus assessed as growth inhibition at 0.5 times MIC; type: functional; parameters: scale not given: the % may be the effect or the level left
[11] = test system: Staphylococcus aureus; test: Antimicrobial activity against heterogeneous vancomycin-intermediate Staphylococcus aureus assessed as growth inhibition at MIC; type: functional; parameters: scale not given: the % may be the effect or the level left
[12] = test system: Staphylococcus aureus; test: Antimicrobial activity against heterogeneous vancomycin-intermediate Staphylococcus aureus assessed as growth inhibition at 2 times MIC; type: functional; parameters: scale not given: the % may be the effect or the level left
[13] = test system: Staphylococcus aureus; test: Antimicrobial activity against heterogeneous vancomycin-intermediate Staphylococcus aureus assessed as growth inhibition at 4 times MIC; type: functional; parameters: scale not given: the % may be the effect or the level left
[14] = test system: Staphylococcus aureus; test: Antimicrobial activity against heterogeneous vancomycin-intermediate Staphylococcus aureus assessed as growth inhibition at 16 times MIC; type: functional; parameters: scale not given: the % may be the effect or the level left
[15] = test system: Staphylococcus aureus; test: Antimicrobial activity against vancomycin-susceptible Staphylococcus aureus assessed as growth inhibition at 0.125 times MIC; type: functional; parameters: scale not given: the % may be the effect or the level left
[16] = test system: Staphylococcus aureus; test: Antimicrobial activity against vancomycin-susceptible Staphylococcus aureus assessed as growth inhibition at 0.25 times MIC; type: functional; parameters: scale not given: the % may be the effect or the level left
[17] = test system: Staphylococcus aureus; test: Antimicrobial activity against vancomycin-susceptible Staphylococcus aureus assessed as growth inhibition at 0.5 times MIC; type: functional; parameters: scale not given: the % may be the effect or the level left
[18] = test system: Staphylococcus aureus; test: Antimicrobial activity against vancomycin-susceptible Staphylococcus aureus assessed as growth inhibition at MIC; type: functional; parameters: scale not given: the % may be the effect or the level left
[19] = test system: Staphylococcus aureus; test: Antimicrobial activity against vancomycin-susceptible Staphylococcus aureus assessed as growth inhibition at 2 times MIC; type: functional; parameters: scale not given: the % may be the effect or the level left
[20] = test system: Staphylococcus aureus; test: Antimicrobial activity against vancomycin-susceptible Staphylococcus aureus assessed as growth inhibition at 4 times MIC; type: functional; parameters: scale not given: the % may be the effect or the level left
[21] = test system: Staphylococcus aureus; test: Antimicrobial activity against vancomycin-susceptible Staphylococcus aureus assessed as growth inhibition at 16 times MIC; type: functional; parameters: scale not given: the % may be the effect or the level left
[22] = test system: Staphylococcus aureus; test: Antimicrobial activity against SCCmec type II vancomycin-intermediate Staphylococcus aureus isolate 4sy39 by broth microdilution method
[23] = test system: Staphylococcus aureus; test: Antimicrobial activity against SCCmec type II vancomycin-intermediate Staphylococcus aureus isolate 4sy32 by broth microdilution method
[24] = test system: Staphylococcus aureus; test: Antimicrobial activity against SCCmec type III vancomycin-intermediate Staphylococcus aureus isolate 5zjsau3 by broth microdilution method
[25] = test system: Staphylococcus aureus; test: Antimicrobial activity against SCCmec type II vancomycin-intermediate Staphylococcus aureus isolate sh06024 by broth microdilution method
[26] = test system: Staphylococcus aureus; test: Antimicrobial activity against SCCmec type III vancomycin-intermediate Staphylococcus aureus isolate gz06040 by broth microdilution method
[27] = test system: Staphylococcus aureus; test: Antimicrobial activity against SCCmec type III vancomycin-intermediate Staphylococcus aureus isolate gz06051 by broth microdilution method
[28] = test system: Staphylococcus aureus; test: Antimicrobial activity against SCCmec type II vancomycin-intermediate Staphylococcus aureus isolate 6zjsau7 by broth microdilution method
[29] = test system: Staphylococcus aureus; test: Antimicrobial activity against SCCmec type III vancomycin-intermediate Staphylococcus aureus isolate bd4768 by broth microdilution method
[30] = test system: Staphylococcus aureus; test: Antimicrobial activity against SCCmec type II vancomycin-intermediate Staphylococcus aureus isolate b2k4781 by broth microdilution method
[31] = test system: Staphylococcus aureus; test: Antimicrobial activity against SCCmec type III vancomycin-intermediate Staphylococcus aureus isolate b3k2345 by broth microdilution method
[32] = test system: Staphylococcus aureus; test: Antimicrobial activity against SCCmec type III vancomycin-intermediate Staphylococcus aureus isolate b2k3421 by broth microdilution method
[33] = test system: Staphylococcus aureus; test: Antimicrobial activity against SCCmec type III vancomycin-intermediate Staphylococcus aureus isolate b3k5923 by broth microdilution method
[34] = test system: Staphylococcus aureus; test: Antimicrobial activity against SCCmec type III vancomycin-intermediate Staphylococcus aureus isolate b4k6307 by broth microdilution method
[35] = test system: Staphylococcus aureus; test: Antimicrobial activity against SCCmec type III vancomycin-intermediate Staphylococcus aureus isolate b5k3529 by broth microdilution method
[36] = test system: Staphylococcus aureus; test: Antimicrobial activity against SCCmec type III vancomycin-intermediate Staphylococcus aureus isolate b5k3578 by broth microdilution method
[37] = test system: Staphylococcus aureus; test: Antimicrobial activity against SCCmec type III vancomycin-intermediate Staphylococcus aureus isolate b6k1642 by broth microdilution method
[38] = test system: Staphylococcus aureus; test: Antimicrobial activity against SCCmec type III vancomycin-intermediate Staphylococcus aureus isolate b6k7974 by broth microdilution method; type: functional; summary of the method: as §1
[39] = test system: Staphylococcus aureus; test: Antimicrobial activity against SCCmec type IV vancomycin-intermediate Staphylococcus aureus isolate 06b41 by broth microdilution method; type: functional; summary of the method: as §1
[40] = test system: Staphylococcus aureus; test: Antimicrobial activity against SCCmec type III vancomycin-intermediate Staphylococcus aureus isolate 13b16 by broth microdilution method
[41] = test system: Staphylococcus aureus; test: Antimicrobial activity against SCCmec type III vancomycin-intermediate Staphylococcus aureus isolate 11b091 by broth microdilution method
[42] = test system: Staphylococcus aureus; test: Antimicrobial activity against SCCmec type II vancomycin-intermediate Staphylococcus aureus isolate 07b63 by broth microdilution method
[43] = test system: Staphylococcus aureus; test: Antimicrobial activity against SCCmec type III vancomycin-intermediate Staphylococcus aureus isolate 15b52 by broth microdilution method
[44] = test system: Staphylococcus aureus; test: Antimicrobial activity against SCCmec type III vancomycin-intermediate Staphylococcus aureus isolate zj07028 by broth microdilution method
[45] = test system: Staphylococcus aureus; test: Antimicrobial activity against SCCmec type III vancomycin-intermediate Staphylococcus aureus isolate sh07043 by broth microdilution method; type: functional; summary of the method: as §1
[46] = test system: Staphylococcus aureus; test: Antimicrobial activity against SCCmec type III vancomycin-intermediate Staphylococcus aureus isolate xa07029 by broth microdilution method
[47] = test system: Staphylococcus aureus; test: Antimicrobial activity against SCCmec type III vancomycin-intermediate Staphylococcus aureus isolate gz07030 by broth microdilution method
[48] = test system: Staphylococcus aureus; test: Antimicrobial activity against SCCmec type III vancomycin-intermediate Staphylococcus aureus isolate gs07022 by broth microdilution method

`CCCCCCCCCC(=O)N[C@@H](Cc1c[nH]c2ccccc12)C(=O)N[C@H](CC(N)=O)C(=O)N[C@@H](CC(=O)O)C(=O)N[C@@H]1C(=O)NCC(=O)N[C@@H](CCCN)C(=O)N[C@@H](CC(=O)O)C(=O)N[C@H](C)C(=O)N[C@@H](CC(=O)O)C(=O)NCC(=O)N[C@H](CO)C(=O)N[C@@H]([C@H](C)CC(=O)O)C(=O)N[C@@H](CC(=O)c2ccccc2N)C(=O)O[C@@H]1C` was tested, and the MIC50 [1] was 0.5 µg/mL (≈ 0.309 µM), the MIC90 [1] was 1 µg/mL (≈ 0.617 µM) and the MIC [2] was 0.5 µg/mL (≈ 0.309 µM). For the same molecule, the Activity [3] was 0%, the Activity [4] was 100% and the Activity [5] was 14.8%. For the same molecule, the Activity [6] was 0%, the MIC50 [7] was 0.5 µg/mL (≈ 0.309 µM) and the MIC90 [7] was 0.5 µg/mL (≈ 0.309 µM). The Activity [8] was 0%, the Activity [9] was 100% and the Activity [10] was 88.9%. For the same molecule, the Activity [11] was 100%, the Activity [12] was 100% and the Activity [13] was 100%. It also gave an Activity [14] of 100%, an Activity [15] of 0.58% and an Activity [16] of 10.7%. For the same molecule, the Activity [17] was 95.1%, the Activity [18] was 100% and the Activity [19] was 100%. It also gave an Activity [20] of 100%, an Activity [21] of 100% and an MIC [22] of 0.5 µg/mL (≈ 0.309 µM). For the same molecule, the MIC [23] was 0.5 µg/mL (≈ 0.309 µM), the MIC [24] was 0.5 µg/mL (≈ 0.309 µM) and the MIC [25] was 0.5 µg/mL (≈ 0.309 µM). For the same molecule, the MIC [26] was 0.5 µg/mL (≈ 0.309 µM), the MIC [27] was 0.25 µg/mL (≈ 0.154 µM) and the MIC [28] was 0.25 µg/mL (≈ 0.154 µM). The MIC [29] was 0.5 µg/mL (≈ 0.309 µM), the MIC [30] was 0.5 µg/mL (≈ 0.309 µM) and the MIC [31] was 0.5 µg/mL (≈ 0.309 µM). The MIC [32] was 0.5 µg/mL (≈ 0.309 µM), the MIC [33] was 0.25 µg/mL (≈ 0.154 µM) and the MIC [34] was 0.25 µg/mL (≈ 0.154 µM). It also gave an MIC [35] of 0.5 µg/mL (≈ 0.309 µM), an MIC [36] of 0.5 µg/mL (≈ 0.309 µM) and an MIC [37] of 0.5 µg/mL (≈ 0.309 µM). It also gave an MIC [38] of 1 µg/mL (≈ 0.617 µM), an MIC [39] of 1 µg/mL (≈ 0.617 µM) and an MIC [40] of 0.5 µg/mL (≈ 0.309 µM). For the same molecule, the MIC [41] was 0.5 µg/mL (≈ 0.309 µM), the MIC [42] was 0.5 µg/mL (≈ 0.309 µM) and the MIC [43] was 0.5 µg/mL (≈ 0.309 µM). It also gave an MIC [44] of 0.5 µg/mL (≈ 0.309 µM), an MIC [45] of 1 µg/mL (≈ 0.617 µM) and an MIC [46] of 0.5 µg/mL (≈ 0.309 µM). The MIC [47] was 0.5 µg/mL (≈ 0.309 µM) and the MIC [48] was 0.5 µg/mL (≈ 0.309 µM).
